The values below come from ChEMBL document CHEMBL1155674, “New isomalabaricane triterpenes from the marine sponge Stelletta globostellata that induce morphological changes in rat fibroblasts” (J Nat Prod, 2000).

One data set relates to Penicillium chrysogenum. Put plainly: Antimicrobial activity against Penicillium chrysogenum at 100 ug/disk. In kind it is functional, organism-based.
A further data set deals with Umbelopsis ramanniana. Description: Antimicrobial activity against Mortierella ramanniana at 100 ug/disk. It counts as functional, organism-based.
For a further data set, the system named is Escherichia coli. Description: Antimicrobial activity against Escherichia coli at 100 ug/disk. In kind it is functional, organism-based.
The subject of data set [1] is P388. Put plainly: Cytotoxicity against mouse P388 cells by MTT assay. In kind it is functional. Background: Tetrazolium dyes change colour on reduction, which living cells bring about.
The subject of the next data set is Candida albicans. Description: Antimicrobial activity against Candida albicans at 100 ug/disk. In kind it is functional, organism-based.
For a further data set, the system named is Pseudomonas aeruginosa. Put plainly: Antimicrobial activity against Pseudomonas aeruginosa at 100 ug/disk. It counts as functional, organism-based.
The test system of a further data set is Bacillus subtilis. Put plainly: Antimicrobial activity against Bacillus subtilis at 100 ug/disk. In kind it is functional, organism-based.
The nature of data set [2]: Cytotoxicity against rat 3Y1 cells after 72 hrs by MTT assay. In kind it is cell-based. An outline of the steps: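 3Y1 rat embryonic fibroblasts (B clone 1-6) in DMEM with 10% fetal calf serum were seeded at 300 cells/well and incubated 24 h. Samples were added, then plates were held 72 h at 37 °C. MTT (5 mg/mL in Ca/Mg-free PBS) was added for 4 h, formazan was dissolved in DMSO, and absorbance was read at 540 nm to give GI50.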

Another data set relates to 3Y1 cell line. Description: Induction of morphological changes in rat 3Y1 cells assessed as lost pseudopodia at 0.2 uM before washing. It counts as functional, cell-based. The procedure, abridged: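 3Y1 B clone 1-6 fibroblasts, kept subconfluent in DMEM/10% fetal calf serum at 37 °C under 5% CO2, were seeded at 2 × 10⁴ cells/mL and incubated 24 h. Samples in MeOH were added. Morphology was checked by phase-contrast microscopy at 1, 5 and 24 h and on day 5. Some cultures were washed with fresh medium to test reversibility.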

A further data set concerns Staphylococcus aureus. Description: Antimicrobial activity against Staphylococcus aureus at 100 ug/disk. It counts as functional, organism-based.
A short description of data set [3]: Induction of cell death in rat 3Y1 cells at 0.2 uM after 5 days without washing. The settings on record: 3y1, 120 h.
Data set [4] in a line: Induction of cell death in rat 3Y1 cells at 0.2 uM after 5 days after washing. Particulars: 3y1, 120 h. It counts as cell-based.
Data set [5] is described as follows: Cytotoxicity against rat 3Y1 cells at 18 uM after 72 hrs by MTT assay. It counts as cell-based. The settings on record: 3y1, 72 h.
Data set [6] deals with P388. Description: Cytotoxicity against mouse P388 cells at 18 uM by MTT assay. In kind it is functional, cell-based.

Active and inactive are the calls of the source. The calls are words filed in the database; no cut-off is given here.

Broadly, the GI50 is the concentration that inhibits growth by half. In the case of `CC(C)=CCC/C(C)=C/C=C/C(C)=C1\C(=O)C[C@H]2[C@@]3(C)CC[C@H](O)[C@](C)(CO)[C@@H]3CC[C@]12C`, the outcome in the data set on Penicillium chrysogenum, with Umbelopsis ramanniana, with Escherichia coli, in the data set on Candida albicans, in the data set on Pseudomonas aeruginosa and with Bacillus subtilis was inactive. Further, the result in the data set on Staphylococcus aureus was inactive. The compound further displayed a GI50 with P388 [1] of 190 nM. In data set [2], growth was halved (GI50 at 72 h) at 60 nM. In the data set with 3Y1 cell line, the outcome was Active. The outcome in data set [3] was Active.

As to `CC(=O)O[C@@H](CC=C(C)C)/C(C)=C/C=C/C(C)=C1\C(=O)C[C@H]2[C@@]3(C)CC[C@@H](OC(C)=O)[C@](C)(CO)[C@@H]3CC[C@]12C`, the outcome with Penicillium chrysogenum, with Umbelopsis ramanniana, with Escherichia coli, in the data set with Candida albicans, with Pseudomonas aeruginosa and in the data set with Bacillus subtilis was inactive. Moreover, in the data set with Staphylococcus aureus, the outcome was inactive. The result in data set [4] was Active. The compound also came in with a GI50 in the data set with P388 [1] of 160 nM. Further, in [2], the GI50 at 72 h was determined as 52 nM. Moreover, the outcome in the data set on 3Y1 cell line was Active.

As for `CC(=O)O[C@@H]1CC[C@@]2(C)[C@@H](CC[C@]3(C)/C(=C(C)/C=C/C=C(\C)[C@@H](O)CC=C(C)C)C(=O)C[C@@H]23)[C@@]1(C)CO`, the outcome with Penicillium chrysogenum, in the data set on Umbelopsis ramanniana, in the data set on Escherichia coli, in the data set with Candida albicans, with Pseudomonas aeruginosa and with Bacillus subtilis was inactive. Further, the result in the data set on Staphylococcus aureus was inactive. For the same compound, the outcome in [4] was Active. The same compound gave a GI50 in the data set with P388 [1] of 180 nM. In data set [2], the GI50 at 72 h came out at 46 nM. The result with 3Y1 cell line was Active.

Turning to `CC(=O)O[C@H]1CC[C@@]2(C)[C@@H](CC[C@]3(C)/C(=C(C)/C=C/C=C(\C)[C@@H](O)CC=C(C)C)C(=O)C[C@@H]23)C1(C)C` [STELLIFERIN A], the outcome in the data set with Penicillium chrysogenum, in the data set with Umbelopsis ramanniana, in the data set on Escherichia coli, in the data set on Candida albicans, in the data set with Pseudomonas aeruginosa and in the data set on Bacillus subtilis was inactive. The result in the data set with Staphylococcus aureus was inactive. The GI50 in the data set with P388 [1] was 21 nM. In data set [2], this compound gave a GI50 at 72 h of 34 nM. Also, the outcome with 3Y1 cell line was Active. In data set [3], the result was Active.

`COc1cccc2c1C(=O)c1c(O)c3c(c(O)c1C2=O)C[C@@](O)(C(=O)CO)C[C@@H]3O[C@H]1C[C@H](N)[C@H](O)[C@H](C)O1` [DOXORUBICIN]: it took 12 nM to inhibit growth in the data set with P388 [1] by half (GI50). The GI50 at 72 h in data set [2] is 3.8 nM.

Turning to `CC(=O)O[C@H]1C[C@H]2[C@@]3(C)CC[C@H](OC(C)=O)C(C)(C)[C@@H]3CC[C@]2(C)/C1=C(C)/C=C/C=C(\C)[C@H](CC=C(C)C)OC(C)=O`, growth in the data set with P388 [1] was halved (GI50) at 1600 nM. The GI50 at 72 h in data set [2] was 1300 nM.

In the case of `CC(=O)O[C@@H]1CC[C@@]2(C)[C@@H](CC[C@]3(C)/C(=C(\C)C(=O)/C=C/C(C)=C/C=C/C(C)(C)O)C(=O)C[C@@H]23)[C@@]1(C)C(=O)[O-].[Na+]` [GLOBOSTELLATIC ACID A], the Activity result is “Non-toxic” in data set [5] and “Not toxic” in the data set with P388 [6].

As for `CC(C)=CCC/C(C)=C/C=C/C(C)=C1\C(=O)C[C@H]2[C@@]3(C)CC[C@H](O)C(C)(C)[C@@H]3CC[C@]12C` [STELLIFERIN D], the result with Penicillium chrysogenum, in the data set on Umbelopsis ramanniana, in the data set with Escherichia coli, in the data set with Candida albicans, in the data set with Pseudomonas aeruginosa and in the data set with Bacillus subtilis was inactive. Further, in the data set with Staphylococcus aureus, the result was inactive. In the data set on P388 [1], the GI50 is 24 nM. For the same compound, halving of growth in data set [2] (GI50 at 72 h) required 18 nM. Besides, in the data set on 3Y1 cell line, the result was Active. The outcome in [3] was Active.
